The sample as a whole holds a higher share of hits than the screen did.
HCT116 PTEN-null: growth suppressors of cells with PTEN tumor suppressor deletion. HCT116 PTEN-null viability, CellTiter-Glo, 60 h; hits give low values. viability, % at 10 µM. 140,000 tested, 1.2% active;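 active = viability at or below a set limit, 4 SD under the median of all tested compounds, cut at about 3.7% in these data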;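 note: PTEN knockout HCT116 line with beta catenin targeted HCT116 as companion control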
HUVEC inhibit: human endothelial cell proliferation inhibition. HUVEC proliferation, CellTiter-Glo luminescence, 72 h; hits give low values. 86,000 tested, 1.1% active. viability, % at 10 µM (by protocol). AID 648;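 active = viability at or below 30%; inactive = viability above 30%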
H69AR growth 86K: growth inhibitors of human H69AR lung tumor cells; H69AR lung tumor viability, ATP luminescence, 72 h; hits give low values; viability, % at 10 µM; 85,000 tested, 6% active;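 active = viability at or below 40%; inactive = viability above 40%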;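 note: multidrug resistant small cell line overexpressing MRP-1 efflux transporter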
bCat KO growth: beta-catenin-lacking colon tumor cell growth suppression; HCT116 beta-catenin knockout viability, CellTiter-Glo, 60 h; hits give low values; viability, % at 10 µM; 140,000 tested, 1.5% active; AID 818;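 active = viability at or under a set limit, the compound median less 4 SD, cut at about 6% in these data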
Lung fibro prol: blocks proliferation of human lung fibroblasts; 85,000 tested, 1.1% active; LL 47 human lung fibroblast viability, ATP luminescence; hits give low values; viability, % at 10 µM;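 active = viability at or below 50% in the single dose screen; inactive = viability above 50%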;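 note: compound exposure lasted 72 h before the ATP readout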
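Material: human LL 47 lung fibroblast cells; quantity: 1,150 cells/well; medium: IMEM plus 15% FBS; doses: 0.1% DMSO in all compound wells; timing: overnight attachment after seeding, then 72 h compound exposure at 37 °C; detection: CellTiter-Glo luminescence; measure: % viability of median cell-only signal; controls: cell-only wells, no compound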
Of the large screens only hits and unclear results are named; the others gave an inactive call.

O=C(Nc1cccc(Cl)c1)C1CCCN(S(=O)(=O)c2ccc(F)cc2)C1 (configuration not stated)	H69AR growth 86K 29
Nc1nc(CSc2nnnn2-c2ccccc2)nc(N2CCCc3ccccc32)n1	H69AR growth 86K 28
O=[N+]([O-])c1ccc2nc(/C=C/c3ccc(Cl)cc3)[nH]c2c1	HCT116 PTEN-null 2.8, bCat KO growth 2.1 (no result: HUVEC inhibit, H69AR growth 86K, Lung fibro prol)
CC(C)C(=O)NC(NC(=O)C(C)C)c1ccc([N+](=O)[O-])cc1	none (no result: HUVEC inhibit, H69AR growth 86K, Lung fibro prol)
COc1ccc2[nH]cc(C(=O)CN3CCN(C(=O)c4ccco4)CC3)c2c1	HUVEC inhibit 29
COc1ccc(OCCC(=O)OCC(=O)NCc2ccccc2)cc1	none (no result: HUVEC inhibit, H69AR growth 86K, Lung fibro prol)
CCOC(=O)c1c(NC(=O)CN2CCCc3ccccc32)sc(C(C)=O)c1C	none (no result: HUVEC inhibit, H69AR growth 86K, Lung fibro prol)
Cc1ccc2c(c1)CCCN2C(=O)c1cc2ccccc2oc1=O	none
COc1ccc(Cn2c(=S)[nH]c3ccsc3c2=O)cc1	none (no result: HUVEC inhibit, H69AR growth 86K, Lung fibro prol)
CC1CCCN(C(=O)c2ccc(S(=O)(=O)N3CCC(c4nc5ccccc5s4)CC3)cc2)C1 (configuration not stated)	H69AR growth 86K 32.0 (no result: HCT116 PTEN-null, bCat KO growth)
CCN1C/C(=C\c2cccc([N+](=O)[O-])c2)C(=O)/C(=C/c2cccc([N+](=O)[O-])c2)C1	HCT116 PTEN-null 1.4, bCat KO growth 1.6 (no result: HUVEC inhibit, H69AR growth 86K, Lung fibro prol)
Cc1cccc(NC(=O)c2cc(NC(=O)c3ccco3)ccc2N2CCCCC2)c1	HUVEC inhibit 26
COc1ccc(NC(=O)c2ccc(S(=O)(=O)N3CCOCC3)cc2)c(OC)c1	none
Cc1cc(C)c(C(=O)COC(=O)c2cc([N+](=O)[O-])ccc2NCCO)cc1C	none (no result: HUVEC inhibit, H69AR growth 86K, Lung fibro prol)
COc1cccc2c1C(=O)c1c(O)c3c(c(O)c1C2=O)C[C@@](O)(C(C)=O)C[C@@H]3O[C@H]1C[C@H](N)[C@H](O)[C@H](C)O1	HCT116 PTEN-null 0.8, bCat KO growth 0.8 (no result: HUVEC inhibit, H69AR growth 86K, Lung fibro prol)
COCCn1ccc(O)c(Cc2ccccc2)c1=O	none (no result: HUVEC inhibit, H69AR growth 86K, Lung fibro prol)
COc1cc(C2=NOC(C(=O)NCc3ccco3)C2)cc(OC)c1OC (configuration not stated)	H69AR growth 86K 25
OCc1cn(-c2ccccc2)nc1-c1ccc(-c2nn(-c3ccccc3)cc2CO)cc1	none
COc1ccc(OC)c(NC(=O)NC2(C(F)(F)F)Oc3ccccc3O2)c1	H69AR growth 86K 13
Cc1ccc(-c2noc(-c3cccs3)n2)cc1	H69AR growth 86K 40
OCC[C@H]1C[C@H](O)[C@@H](O)[C@@]2(CCCCO2)O1	none (no result: HUVEC inhibit, H69AR growth 86K, Lung fibro prol)
Nc1nc2ccccc2n1/N=C/c1cccnc1	none (no result: Lung fibro prol)
CSc1ccc(CN(C)CC(=O)Nc2cccc(Br)c2)cc1	none (no result: HUVEC inhibit, H69AR growth 86K, Lung fibro prol)
CCSc1nc2ccccc2n1C(=O)/C=C\c1ccc(OC)c(OC)c1	bCat KO growth 1.7 (no result: HUVEC inhibit, H69AR growth 86K, Lung fibro prol)
COc1ccc(OC)c([C@@H]2OCCC=C[C@H]2C)c1	none (no result: HUVEC inhibit, H69AR growth 86K, Lung fibro prol)
COc1ccccc1N=c1scc(-c2ccc3c(c2)NC(=O)CO3)n1CC1CCCO1 (configuration not stated)	none
O=C(Nc1ccccc1)Nc1nnc(Cc2ccc([N+](=O)[O-])cc2)s1	none (no result: HUVEC inhibit, H69AR growth 86K, Lung fibro prol)
COc1ccc(CC(=O)n2nc(-c3ccc(Cl)cc3)nc2NCc2ccco2)cc1	H69AR growth 86K 30
CCN(CC)c1ccc(NC(=O)COC(=O)COc2ccccc2[N+](=O)[O-])cc1	none (no result: HUVEC inhibit, H69AR growth 86K, Lung fibro prol)
CCOC(=O)c1nnc(-c2ccc(C)cc2)nc1Sc1ccccc1Cl	H69AR growth 86K 24.9
CCOc1ccc(-c2cc(CCCC(=O)Nc3cccc(OC)c3)no2)cc1	H69AR growth 86K 23
NS(=O)(=O)c1ccc(CCNC(=O)NC2(C(F)(F)F)Oc3ccccc3O2)cc1	H69AR growth 86K 20
CC(C)CNC(=O)c1cccc(NC(=O)Cc2ccc(Cl)cc2)c1	none (no result: HUVEC inhibit, H69AR growth 86K, Lung fibro prol)
Cc1cc(/C=N/n2cnnc2)c(C)n1-c1ccc(OCc2ccc(Cl)cc2Cl)cc1	HUVEC inhibit 2.6, H69AR growth 86K 5.8, bCat KO growth 3.7
N#Cc1nc(COc2ccccc2)oc1NCCCn1ccnc1	none
CC1CN(S(=O)(=O)c2ccc(C(=O)Nc3nnc(-c4ccc5c(c4)CCCC5)o3)cc2)CC(C)O1 (configuration not stated)	HUVEC inhibit 7.0, H69AR growth 86K 17, Lung fibro prol 39
C=CCc1ccc(OCC(O)COc2ccc(CC=C)cc2OC)c(OC)c1	H69AR growth 86K 35
CC(C)(O)C#Cc1ccc(C(=O)NCc2ccccc2F)cc1	none (no result: HUVEC inhibit, H69AR growth 86K, Lung fibro prol)
COc1ccccc1-c1nnc2sc(-c3ccc(N(C)C)cc3)nn12	none (no result: HUVEC inhibit, H69AR growth 86K, Lung fibro prol)
Cc1c(Cl)cccc1-n1c(SCC(=O)NCc2cccs2)nnc1-c1ccncc1	none
O=C(CN(c1ccc(F)cc1)S(=O)(=O)c1ccccc1)NCCSC1CCCCC1	none (no result: HUVEC inhibit, H69AR growth 86K, Lung fibro prol)
COc1ccc(/C=N/NC(=O)c2cccc(OC(F)(F)C(F)F)c2)cc1O	none (no result: HUVEC inhibit, H69AR growth 86K, Lung fibro prol)
COc1cc(C(=O)N2CCN(c3cc(Cl)ccc3Cl)CC2)cc(OC)c1OC	H69AR growth 86K 33
CCOc1cc(S(=O)(=O)N2CC=C(c3ccc(F)cc3)CC2)c(OCC)cc1-n1cnnn1	H69AR growth 86K 12, Lung fibro prol 48
Cc1c(Cl)cccc1-n1c(SCC(=O)NCc2ccccc2Cl)nnc1-c1ccncc1	H69AR growth 86K 21.4
CCN(c1ccccc1)c1cc(C)nc2nc(C)nn12	none
CC12CCC(C(=O)Nc3cc(Cl)ccc3Cl)(C/C1=N\O)C2(C)C (configuration not stated)	none
N#CC1=C(N)Oc2cc(N)ccc2C1c1ccc(F)cc1 (configuration not stated)	H69AR growth 86K 14
CSc1nc(N)nc(SCC(=O)Nc2ccc(Cl)cc2)c1C#N	none (no result: HUVEC inhibit, H69AR growth 86K, Lung fibro prol)

From PubChem
